Measurements taken from ChEMBL document CHEMBL2163344, “Immunomodulatory properties of novel nucleotide oligomerization domain 2 (nod2) agonistic desmuramyldipeptides” (J Med Chem, 2012).
Calls of active or inactive are those of the source. No cut-off for these calls is given here.

Key:
Type in all cases: functional, cell-based
PBMC [1] = experiment: Immunomodulatory activity in human PBMCs assessed as increase in PMA/ionomycin-induced IL-1beta release at 20 uM by multiplexed cytokine assay; conditions: TDE = time-dependent effect
How it was run: (§1)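 Ficoll-isolated human PBMC, 1 × 10^6 cells per well, treated with 20 μM compound (DMSO ≤0.1%) plus PMA 3.33 ng/mL and ionomycin 500 nM for 18 h at 37 °C, 5% CO2. Cell-free supernatant cytokines measured by CBA human inflammatory kit on a flow cytometer against recombinant standards. Reported as % of PMA/ionomycin-only release; duplicates, three experiments, three donors.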

PBMC [2] = experiment: Immunomodulatory activity in human PBMCs assessed as increase in PMA/ionomycin-induced IL-1beta release incubated for 18 hrs by multiplexed cytokine assay
PBMC [3] = experiment: Immunomodulatory activity in human PBMCs assessed as increase in PMA/ionomycin-induced IL6 release at 20 uM by multiplexed cytokine assay; conditions: TDE = time-dependent effect; how it was run: as §1
PBMC [4] = experiment: Immunomodulatory activity in human PBMCs assessed as increase in PMA/ionomycin-induced IL-12p70 release incubated for 18 hrs by multiplexed cytokine assay
PBMC [5] = experiment: Immunomodulatory activity in human PBMCs assessed as increase in PMA/ionomycin-induced IL8 release at 20 uM incubated for 4 to 40 hrs by multiplexed cytokine assay
How it was run: (§2)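 PBMC time course: 20 μM compound with PMA 3.33 ng/mL and ionomycin 500 nM. Supernatants collected at 4, 18 and 40 h and cytokines read by cytometric bead array. Compared with PMA/ionomycin-only control; two independent experiments in duplicate, two donors.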

PBMC [6] = experiment: Immunomodulatory activity in human PBMCs assessed as increase in PMA/ionomycin-induced IL10 release at 20 uM incubated for 4 to 40 hrs by multiplexed cytokine assay; how it was run: as §2
PBMC [7] = experiment: Immunomodulatory activity in human PBMCs assessed as increase in PMA/ionomycin-induced IL6 release incubated for 18 hrs by multiplexed cytokine assay
PBMC [8] = experiment: Immunomodulatory activity in human PBMCs assessed as increase in PMA/ionomycin-induced IL10 release at 0.2 to 200 uM incubated for 18 hrs by multiplexed cytokine assay
How it was run: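 Human PBMC stimulated with PMA 3.33 ng/mL and ionomycin 500 nM plus compound at 0.2, 2, 20 or 200 μM for 18 h. Supernatant cytokines quantified by cytometric bead array. Compared with PMA/ionomycin-only cells; two independent experiments in duplicate, two donors, mean ± SD.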

PBMC [9] = experiment: Immunomodulatory activity in human PBMCs assessed as reduction in PMA/ionomycin-induced TNFalpha release at 20 uM incubated for 18 hrs by multiplexed cytokine assay; how it was run: as §1

| SMILES | Activity (PBMC [1]) | Activity (PBMC [2]) | Activity (PBMC [3]) | Activity (PBMC [4]) | Activity (PBMC [5]) | Activity (PBMC [6]) | Activity (PBMC [7]) | Activity (PBMC [8]) | Activity (PBMC [9]) |
| --- | --- | --- | --- | --- | --- | --- | --- | --- | --- |
| CCOC(=O)CC[C@@H](NC(=O)[C@H](C)NC(=O)CNC(=O)c1cc2ccccc2[nH]1)C(=O)OCC | tde | Dose-dependent effect | tde | Dose-dependent effect | inactive | inactive | Dose-dependent effect | inactive | – |
| CCOC(=O)CC[C@@H](NC(=O)[C@H](C)NC(=O)CNC(=O)c1cc2ccccc2[nH]1)C(N)=O | – | – | – | – | – | – | – | – | Active |
| CCCCOC(=O)[C@@H](CCC(N)=O)NC(=O)[C@H](C)NC(=O)[C@@H](C)O[C@H]1[C@H](O)[C@@H](CO)OC(O)[C@@H]1NC(C)=O (some centres not stated) [MURABUTIDE] | tde | Dose-dependent effect | tde | Dose-dependent effect | inactive | inactive | Dose-dependent effect | inactive | – |
